This passage reports EC50, Control and Increase over control results from ChEMBL document CHEMBL1131591, “2-Fluoro-4-pyridinylmethyl analogues of linopirdine as orally active acetylcholine release-enhancing agents with good efficacy and duration of action” (J Med Chem, 1998).

The species entered for experiment [1] is Rattus norvegicus. Description: Compound was tested in vitro for its ability to enhance the K+-stimulated release of [3H]acetylcholine from rat hippocampal slices preloaded with [3H]-Choline. Type of experiment: functional. Conditions: Hippocampus. In short, it runs like this:
(§1)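 Superfused rat hippocampal slices preloaded with [3H]choline. Release evoked for 4 min at two points (S1, S2) by raising K+ in the medium to 25 mM. Compound added after S1 and kept in the medium through S2. Enhancement taken as the S2/S1 ratio, expressed as percent of control (control = 100%). EC50 taken as the concentration giving 50% of the compound's peak efficacy. At least three determinations per point.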

Experiment [2] is filed under the species Rattus norvegicus. Description: Compound was tested in vitro for its ability to enhance the K+-stimulated release of [3H]acetylcholine from rat hippocampal slices preloaded with [3H]choline at 10 uM. The format is functional, Hippocampus. Put shortly:
as §1

The species entered for experiment [3] is Rattus norvegicus. The experiment can be described thus: Compound was tested in vitro for its ability to enhance the K+-stimulated release of [3H]acetylcholine from rat hippocampal slices preloaded with [3H]choline at 3 uM. Type of experiment: functional, Hippocampus. In short, it runs like this:
as §1

Experiment [4] concerns Rattus norvegicus. The experiment can be described thus: Compound was tested in vivo for microdialysis ACh release after peroral administration of 5 mg/kg methocel at the duration of >80 minutes. Type of experiment: functional. Conditions: route oral. In short, it runs like this: (§2)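 Freely moving rats under brain microdialysis. Dialysate injected onto HPLC every 20 min to measure ACh. Compound or vehicle given orally after the fourth 20-min collection, usually 14 collections in total. Vehicle was water or a suspension in […] methocel in water, bead-milled overnight. Peak reported as percent increase over baseline (control = 0). Duration is the number of consecutive minutes at significance.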

Experiment [5] concerns Rattus norvegicus. Description: Compound was tested in vivo for microdialysis ACh release after peroral administration of 1 mg/kg suspended in methocel at the duration of 120 minutes. Conditions: route oral. The format is functional. Put shortly: as §2
The test system of experiment [6] is Rattus norvegicus. Description: Compound was tested in vivo for microdialysis ACh release after peroral administration of 10 mg/kg water at the duration of 100 minutes. The format is functional. Conditions: route oral. In short, it runs like this: as §2
Experiment [7] concerns Rattus norvegicus. The experiment can be described thus: Compound was tested in vivo for microdialysis ACh release after peroral administration of 5 mg/kg suspended in water. The format is functional. Conditions: route oral. Put shortly:
as §2

Experiment [8] has as its system Rattus norvegicus. The experiment can be described thus: Compound was tested in vivo for microdialysis ACh release after peroral administration of 10 mg/kg methocel. Type of experiment: functional. Particulars: route oral. Put shortly:
as §2

In experiment [9] the test system is Rattus norvegicus. The experiment can be described thus: Compound was tested in vivo for microdialysis ACh release after peroral administration of 0.5 mg/kg suspended in methocel. Type of experiment: functional. Particulars: route oral. Put shortly:
as §2

Experiment [10] relates to Rattus norvegicus. The experiment can be described thus: Compound was tested in vivo for microdialysis ACh release after peroral administration of 1 mg/kg methocel at the duration of >120 minutes. The format is functional. Conditions: route oral. Put shortly: as §2
Experiment [11] relates to Rattus norvegicus. Description: Compound was tested in vivo for microdialysis ACh release after peroral administration of 5 mg/kg methocel at the duration of 100 minutes. The format is functional. Particulars: route oral. In short, it runs like this: as §2
For experiment [12], the species on record is Rattus norvegicus. Description: Compound was tested in vitro for its ability to enhance the K+-stimulated release of [3H]acetylcholine from rat hippocampal slices preloaded with [3H]-Choline at 1 uM. The format is functional, Hippocampus. Put shortly:
as §1

The subject of experiment [13] is Rattus norvegicus. The experiment can be described thus: Compound was tested in vivo for microdialysis ACh release after peroral administration of 10 mg/kg water at the duration of >40 minutes. The format is functional. Particulars: route oral. In short, it runs like this: as §2
For experiment [14], the system named is Rattus norvegicus. The experiment can be described thus: Compound was tested in vivo for microdialysis ACh release after peroral administration of 10 mg/kg suspended in methocel at the duration of 80 minutes. The format is functional. Conditions: route oral. Put shortly: as §2
Experiment [15] relates to Rattus norvegicus. Description: Compound was tested in vivo for microdialysis ACh release after peroral administration of 5 mg/kg suspended in water at the duration of 20 minutes. The format is functional. Particulars: route oral. In short, it runs like this:
as §2

Experiment [16] concerns Rattus norvegicus. Description: Compound was tested in vivo for microdialysis ACh release after peroral administration of 20 mg/kg methocel at the duration of 140 minutes. Type of experiment: functional. Conditions: route oral. Put shortly: as §2

As a reminder, the EC50 is the concentration that produces a half-maximal response. With `c1ccc2c(c1)-c1ncccc1C2(Cc1ccncc1)Cc1ccncc1`, the 50% effective concentration (EC50) in the experiment listed under Rattus norvegicus [1] stood at 4120 nM. The Control in the experiment listed under Rattus norvegicus [2] is given as 725%.
With `Fc1cc(CC2(Cc3ccnc(F)c3)c3ccccc3-c3ncccc32)ccn1`, the Control in the experiment listed under Rattus norvegicus [3] is 440%. For the same compound, the Increase over control is listed as 201% in the experiment with Rattus norvegicus [4] and 74% in the experiment with Rattus norvegicus [5]. The concentration for a half-maximal effect (EC50) in the experiment listed under Rattus norvegicus [1] was 1600 nM.
As to `O=C1c2ccccc2C(Cc2ccncc2)(Cc2ccncc2)c2ccccc21`, the Increase over control worked out at 127% in the experiment on Rattus norvegicus [6] and 18% in the experiment with Rattus norvegicus [7]. The concentration giving a half-maximal response (EC50) in the experiment listed under Rattus norvegicus [1] stood at 450 nM. The Control in the experiment filed under Rattus norvegicus [2] is 600%.
For `O=C1N(c2ccccc2)c2ccccc2C1(Cc1ccnc(F)c1)Cc1ccnc(F)c1`, the Increase over control in the experiment on Rattus norvegicus [8] stood at 44%. Moreover, in the experiment listed under Rattus norvegicus [1], the EC50 was 15200 nM. The Control in the experiment filed under Rattus norvegicus [2] is on record as 326%.
In the case of `O=C1c2ccccc2C(Cc2ccnc(F)c2)(Cc2ccnc(F)c2)c2ccccc21`, the figures for the Increase over control with Rattus norvegicus [9] and with Rattus norvegicus [10] were 40% and 115%, respectively. Moreover, in the experiment listed under Rattus norvegicus [3], the Control is given as 413%. In the experiment filed under Rattus norvegicus [1], the half-maximal effective concentration (EC50) came out at 830 nM.
Take `O=C1c2ccccc2C(Cc2ccncc2)(Cc2ccnc(F)c2)c2ccccc21`: in the experiment with Rattus norvegicus [11], the Increase over control was found to be 75%. For the same compound, the Control in the experiment filed under Rattus norvegicus [12] amounted to 452%. Also, in the experiment filed under Rattus norvegicus [1], the EC50 was 410 nM.
`O=C1N(c2ccccc2)c2ccccc2C1(Cc1ccncc1)Cc1ccnc(F)c1` (configuration not stated) returned an Increase over control in the experiment on Rattus norvegicus [8] of 27%. Further, the EC50 in the experiment filed under Rattus norvegicus [1] worked out at 10000 nM. In addition, the Control in the experiment listed under Rattus norvegicus [2] is listed as 433%.
With `Fc1cc(CC2(Cc3ccncc3)c3ccccc3-c3ncccc32)ccn1` (configuration not stated), the Increase over control with Rattus norvegicus [7] came to 47%; in the experiment with Rattus norvegicus [13], 52%. For the same compound, in the experiment listed under Rattus norvegicus [1], the EC50 came to 1080 nM. Besides, in the experiment filed under Rattus norvegicus [2], the Control was 317%.
In the case of `O=C1N(c2ccccc2)c2ccccc2C1(Cc1ccncc1)Cc1ccncc1` [LINOPIRDINE], the Increase over control with Rattus norvegicus [14] was determined as 65%; in the experiment on Rattus norvegicus [15] it was 50%; in the experiment with Rattus norvegicus [16] it was 117%. Besides, the EC50 in the experiment filed under Rattus norvegicus [1] worked out at 4500 nM. For the same compound, the Control in the experiment filed under Rattus norvegicus [2] amounted to 337%.
